For orientation: MIC means the lowest concentration that inhibits growth of the organism. In general, inhibition in vivo refers to the relative decrease from the control value, in per cent.

≈ marks a conversion by molar mass, not a printed value. Calls of active or inactive are those of the source. The rule behind the calls is not given here.

Series [1] has as its system Rattus norvegicus. Put plainly: Gastrointestinal toxicity in albino rat assessed as ulcer index at 100 mg/kg, po. It is filed as organism-based. On the set-up: dose 100 mg/kg, route oral. The settings on record: in vivo. The gist of the method: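 Rats from the paw edema study killed by ether overdose; stomachs removed, opened and examined for visible lesions. Each lesion scored 0–5 by length (0 none, 1 petechiae, 2 <1 mm, 3 1–2 mm, 4 2–4 mm, 5 >4 mm erosions). Scores summed per rat; group ulcer index is the mean lesion score.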

Another series relates to Staphylococcus aureus. Put plainly: Antibacterial activity against Staphylococcus aureus NCTC 6571 after 24 hrs by agar cup diffusion method. It is filed as functional. The gist of the method:
(§1)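 Nutrient agar seeded with culture, poured 3–4 mm; six 10 mm cups per plate, one as DMF solvent control. Compounds dissolved in DMF (stock 1 mg/mL), two-fold serial dilutions 32–512 µg/mL, 0.1 mL per cup. Incubation 24 h at 37 °C; inhibition zone diameter read in mm. MIC taken as intercept of log concentration versus zone diameter plot; ciprofloxacin reference.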

Series [2] deals with Rattus norvegicus. Put plainly: Antiinflammatory activity in albino rat assessed as inhibition of carrageenan-induced paw edema at 100 mg/kg, po administered 30 mins prior to carrageenan challenge measured after 5 hrs. It is filed as functional. A digest of the protocol:
(§2)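 Male albino rats, 140–150 g, groups of 5, acclimatized 3 days, water only on the last day. Oral dosing in carboxymethylcellulose vehicle 30 min before subplantar 1% carrageenan (0.1 mL) into one hind paw; contralateral paw given saline. Paw thickness by digital plethysmometer at 0–5 h. Percent inhibition from difference between paws, treated versus vehicle control; indomethacin reference; mean ± SEM.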
On the technique in general: Carrageenan injected into the paw causes an acute inflammation.

For a further series, the system named is Pseudomonas aeruginosa. Description: Antibacterial activity against Pseudomonas aeruginosa after 24 hrs by agar cup diffusion method. It counts as functional. The gist of the method: as §1
In series [3] the test system is Rattus norvegicus. Description: Antiinflammatory activity in albino rat assessed as inhibition of carrageenan-induced paw edema at 100 mg/kg, po administered 30 mins prior to carrageenan challenge measured after 1 hr. It is filed as functional. The gist of the method: as §2
Series [4] deals with Rattus norvegicus. Put plainly: Antiinflammatory activity in albino rat assessed as inhibition of carrageenan-induced paw edema at 100 mg/kg, po administered 30 mins prior to carrageenan challenge measured after 2 hrs. It counts as functional. The gist of the method:
as §2

Series [5] relates to Rattus norvegicus. Put plainly: Antiinflammatory activity in albino rat assessed as inhibition of carrageenan-induced paw edema at 100 mg/kg, po administered 30 mins prior to carrageenan challenge measured after 3 hrs. It counts as functional. A digest of the protocol: as §2
Series [6] concerns Rattus norvegicus. Description: Antiinflammatory activity in albino rat assessed as inhibition of carrageenan-induced paw edema at 100 mg/kg, po administered 30 mins prior to carrageenan challenge measured after 4 hrs. It counts as functional. The gist of the method: as §2
The next series deals with Escherichia coli. Description: Antibacterial activity against Escherichia coli C-600 after 24 hrs by agar cup diffusion method. The settings on record: C-600, 24 h. It counts as functional. A digest of the protocol:
as §1

In another series the test system is Bacillus subtilis. Description: Antibacterial activity against Bacillus subtilis after 24 hrs by agar cup diffusion method. It is filed as functional. A digest of the protocol: as §1

Take `O=C(OCCBr)c1nn(-c2ccccc2)c(-c2ccccc2)c1C(=O)c1ccccc1`: the UI in the series with Rattus norvegicus [1] is on record as 11. Also, in the series on Staphylococcus aureus, the MIC result is “inactive”. For the same molecule, the inhibition in vivo at 100 mg/kg is 52.2% with Rattus norvegicus [2]; 25.4% in the series on Rattus norvegicus [3]; 28.4% with Rattus norvegicus [4]; 30.2% in the series with Rattus norvegicus [5]; 41.2% with Rattus norvegicus [6]. The MIC stood at 6.04 µg/mL (≈ 12.7 µM) in the series on Pseudomonas aeruginosa, 24 µg/mL (≈ 50.6 µM) against Escherichia coli and 47.5 µg/mL (≈ 99.9 µM) in the series on Bacillus subtilis.
Take `O=C(O)c1cn(C2CC2)c2cc(N3CCNCC3)c(F)cc2c1=O` [CIPROFLOXACIN]: the MIC in the series on Staphylococcus aureus (NCTC 6571, 24 h) is 52.4 µg/mL (≈ 158 µM); in the series on Pseudomonas aeruginosa, 30.8 µg/mL (≈ 93 µM); against Escherichia coli, 1.2 µg/mL (≈ 3.62 µM); in the series on Bacillus subtilis, 0.61 µg/mL (≈ 1.84 µM).
With `Cc1ccc(NC(=O)c2nn(-c3ccccc3)c(-c3ccccc3)c2C(=O)c2ccccc2)cc1`, the UI with Rattus norvegicus [1] was found to be 4. Further, in the series with Staphylococcus aureus, the MIC entry was “inactive”. Besides, the inhibition in vivo at 100 mg/kg in the series on Rattus norvegicus [2] worked out at 51.2%; in the series with Rattus norvegicus [3], 42.5%; in the series on Rattus norvegicus [4], 29.1%; with Rattus norvegicus [5] it was 28.3%; in the series on Rattus norvegicus [6] it was 30.2%. Further, the MIC was 4.3 µg/mL (≈ 9.4 µM) against Pseudomonas aeruginosa, 16.1 µg/mL (≈ 35.3 µM) in the series on Escherichia coli and 33.8 µg/mL (≈ 73.9 µM) against Bacillus subtilis.
`O=C(O)c1nn(-c2ccccc2)c(-c2ccccc2)c1C(=O)c1ccccc1`: the UI with Rattus norvegicus [1] amounted to 8. The MIC entry in the series on Staphylococcus aureus was “inactive”. For the same molecule, the inhibition in vivo at 100 mg/kg in the series on Rattus norvegicus [2] came to 56.6%; in the series on Rattus norvegicus [3] it was 32.7%; in the series with Rattus norvegicus [4], 35%; with Rattus norvegicus [5], 36.5%; with Rattus norvegicus [6], 51.5%. Moreover, the MIC in the series on Pseudomonas aeruginosa came to 1.92 µg/mL (≈ 5.21 µM); in the series on Escherichia coli, 16.1 µg/mL (≈ 43.7 µM); with Bacillus subtilis, 10.8 µg/mL (≈ 29.2 µM).
`COc1ccc(NC(=O)c2nn(-c3ccccc3)c(-c3ccccc3)c2C(=O)c2ccccc2)cc1`: in the series with Rattus norvegicus [1], the UI was determined as 33.3. Also, the MIC result in the series on Staphylococcus aureus is “inactive”. Besides, the inhibition in vivo at 100 mg/kg came to 52.9% in the series with Rattus norvegicus [2]; 40% with Rattus norvegicus [3]; 42.5% in the series on Rattus norvegicus [4]; 28.3% in the series with Rattus norvegicus [5]; 43% in the series on Rattus norvegicus [6]. Also, the figures for the MIC in the series on Pseudomonas aeruginosa, with Escherichia coli and in the series on Bacillus subtilis were 22.9 µg/mL (≈ 48.4 µM), 4.5 µg/mL (≈ 9.5 µM) and 43.8 µg/mL (≈ 92.5 µM), respectively.
Regarding `O=C(c1ccccc1)c1c(C(=O)N2CCN(C(=O)CCl)CC2)nn(-c2ccccc2)c1-c1ccccc1`, the MIC result in the series with Staphylococcus aureus was “inactive”. Moreover, the MIC amounted to 61.5 µg/mL (≈ 120 µM) with Pseudomonas aeruginosa, 1.37 µg/mL (≈ 2.67 µM) in the series on Escherichia coli and 11.2 µg/mL (≈ 21.8 µM) in the series with Bacillus subtilis.
Take `O=C(OCCO)c1nn(-c2ccccc2)c(-c2ccccc2)c1C(=O)c1ccccc1`: the UI in the series with Rattus norvegicus [1] was found to be 9. Also, in the series on Staphylococcus aureus, the MIC entry is “inactive”. The inhibition in vivo at 100 mg/kg worked out at 71.7% in the series with Rattus norvegicus [2]; 19.7% in the series with Rattus norvegicus [3]; 51.5% in the series on Rattus norvegicus [4]; 66.4% with Rattus norvegicus [5]; 68.6% in the series with Rattus norvegicus [6]. In addition, the MIC with Pseudomonas aeruginosa stood at 1.29 µg/mL (≈ 3.13 µM); against Escherichia coli it was 7.95 µg/mL (≈ 19.3 µM); in the series on Bacillus subtilis, 3.88 µg/mL (≈ 9.41 µM).
Regarding `O=C(O)c1ccc(NC(=O)c2nn(-c3ccccc3)c(-c3ccccc3)c2C(=O)c2ccccc2)cc1`, the UI in the series on Rattus norvegicus [1] worked out at 17. Moreover, the MIC amounted to 64 µg/mL (≈ 131 µM) against Staphylococcus aureus (NCTC 6571, 24 h); 25.3 µg/mL (≈ 52 µM) with Pseudomonas aeruginosa; 30.9 µg/mL (≈ 63.4 µM) against Escherichia coli; 34.8 µg/mL (≈ 71.4 µM) against Bacillus subtilis. Further, the inhibition in vivo at 100 mg/kg in the series with Rattus norvegicus [2] was determined as 46.4%; in the series with Rattus norvegicus [3], 23.6%; in the series on Rattus norvegicus [4], 25%; in the series with Rattus norvegicus [5], 27%; in the series with Rattus norvegicus [6] it was 41.2%.
`COc1ccc2c(c1)c(CC(=O)O)c(C)n2C(=O)c1ccc(Cl)cc1` [INDOMETHACIN]: in the series with Rattus norvegicus [1], the UI is 69.5.
